# LYP inh 2: inhibitors of human LYP (PTPN22) phosphatase; recombinant LYP catalytic domain, DiFMUP fluorescence; Q9Y2R2; 96,000 tested, 0.21% active; AID 640; inhibition, % at 2 µM;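 active means inhibition at 2 µM at or above a set limit, the screen mean plus 3 SD, cut at about 24% in these data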;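 further: 0% = DMSO with enzyme and 100% = enzyme fully blocked by orthovanadate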
# HIV Rev-RRE inh: HIV Rev-RRE protein-RNA interaction inhibition; Rev peptide-RRE RNA binding, FRET; inhibition, % at 8 µM; 97,000 tested, 0.79% active;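 active means inhibition above the screen-wide mean plus 3 SD, cut at about 35% in these data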;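 further: 0% = median DMSO wells and 100% = median Neomycin B control wells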
#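 Test system: Cy5-tagged RRE RNA duplex with fluorescein-tagged Rev peptide | Read-out: % inhibition of FRET ratio versus controls | Probe or stimulus: Labelled Rev peptide | Incubation: 5 min RNA-compound premix plus 15 min binding step, 25 °C | Technique: FRET fluorescence readout | Benchmarks: DMSO low control, neomycin B high control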
# PTPN22 act: activators of human LYP (PTPN22) phosphatase | recombinant LYP, DiFMUP fluorescence; 0 = plate median, 100 = signal doubled | activation, % at 2 µM | 96,000 tested, 0.11% active | AID 697;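 active means activation at 2 µM above a set limit, the mean plus 5 SD, cut at about 37% in these data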
# EphB4 antag: EphB4-ephrin-B2 interaction antagonism; 97,000 tested, 0.15% active; AID 720; P54760; EphB4 LBD / TNYL-RAW-Alexa532 peptide, fluorescence polarization; inhibition, % at 7 µM;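 active means inhibition above the screen-wide mean inhibition plus 3 SD, cut at about 15% in these data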;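 further: 0% = DMSO wells and 100% = excess unlabeled TNYL-RAW peptide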
# Numbers without * were called inactive; [ ] = remark or other dose. Shown are actives, neighbours in structure and some others; about 1.3% of the full set was active somewhere.
SMILES,LYP inh 2,HIV Rev-RRE inh,PTPN22 act,EphB4 antag
Cc1ccc(S(=O)(=O)c2c(N)n(/N=C/c3ccco3)c3nc4ccccc4nc23)cc1,-6,-3,6,-10
O=C(CCCCCN1C(=O)CCC1=O)Nc1ccc(Cl)c(C(F)(F)F)c1,-4,12,6,3
CCOc1cc(C2C(C#N)=C(N)OC(C)=C2C(C)=O)cc(Br)c1O (configuration not stated),-5,50*,1,0
CC12COC3(C(=O)Nc4cccnc4)CC1CCC32C (configuration not stated),9,44*,-9,2
CCn1cc(C(=O)NCc2ccccc2)c(=O)c2cc(F)c(N3CCN(C(=O)c4ccco4)CC3)cc21,-8,0,11,-6
Nc1ccc2oc3ccc(N)cc3c(=O)c2c1,-4,37*,7,-2
CC(C)N1CC=C2C(C#N)=C(N)C(C#N)(C#N)C(c3ccccc3)C2C1 (configuration not stated),0,91*[fluorescence artefact?],5,-2
Cc1ccc2[nH]c3c(c2c1)CN(C(=O)CN1CC(C)OC(C)C1)CC3 (configuration not stated),13,61*,-12,1
O=C(Oc1ccc(-c2cn3c(n2)SCC3)cc1)c1ccccc1,-2,5,1,1
CC(=O)NCC(=O)OCC(=O)c1ccc2ccccc2c1,1,7,0,-9
Cc1cc2c(cc1C)N(C(=O)CSC1=NCCS1)C(C)(C)c1ssc(=S)c1-2,27*,-2,-23,-8
COc1ccccc1C(=O)N1CCC(C(=O)c2ccc(F)cc2)CC1,8,2,-8,-6
COc1ccc(C(C)(C)C)cc1NC(=O)c1c(C)noc1C,2,10,-5,3
Cc1cc(=O)oc(C)c1C(=O)Nc1ccc2nsnc2c1,4,9,-8,-2
CC1(C)c2ssc(=S)c2-c2ccccc2N1C(=O)CSC1=NCCS1,14,0,-12,-4
O=C(O)c1ccc2c(c1)C(=O)N(c1ccc(Cl)cn1)C2=O,2,1,-4,-6
CN1CCN(C(=O)CSc2nc(-c3cccs3)ccc2C#N)CC1,16,23,-13,-1
O=C(c1cccn2c(=O)c3cc4ccccc4cc3nc12)N1CCN(c2ccccc2)CC1,7,44*,-5,-6
CC(=O)c1ccc(N2CCN(C(=O)c3ccc(Br)cc3)CC2)c(F)c1,11,15,-12,21*
CC(CCc1ccccc1)NC(=O)c1cncc(Br)c1 (configuration not stated),-1,-1,-2,-3
CCOc1ccc(N2C(=O)CN=C2Nc2ccccc2Cl)cc1,0,0,1,2
O=C(COc1ccccc1C(=O)N/N=C\c1ccc(O)c(O)c1)N/N=C/c1ccc(O)c(O)c1,32*,1,-28,-1
CCCN1C=CC(=C/C=C(\C#N)C(=O)OCC)C=C1,11,136*[fluorescence artefact?],-11,5
O=C(CN(CC1CCCO1)C(=O)CNS(=O)(=O)c1ccc(Cl)cc1)NCC1CCCO1 (configuration not stated),-3,0,3,-8
CCCn1c(SCC(=O)N2CCN(S(=O)(=O)c3ccc(Cl)cc3)CC2)n[nH]c1=O,-1,0,-1,-5
SMILES,LYP inh 2,HIV Rev-RRE inh,PTPN22 act,EphB4 antag
COc1ccc(NC(=O)CN2CCOCC2)cc1,0,10,2,-3
CCOc1ccc2[nH]c(=O)c(CN(Cc3nnnn3Cc3ccco3)C3CCCCC3)cc2c1,10,60*,-12,6
C=CCNC(=O)CN(c1ccc(F)c(Cl)c1)S(C)(=O)=O,-21,0,15,5
O=C(c1c[nH]c2ccc(S(=O)(=O)N3CCC4(CC3)OCCO4)cc2c1=O)N1CCOCC1,-3,9,0,17*
COc1ccccc1OCc1nnc(SCC(=O)NCc2ccco2)n1Cc1ccco1,26*,2,-26,7
Cc1ccc(S(=O)(=O)C2(C(=O)Nc3cccnc3)CC2)cc1,-2,9,1,-2
COc1[nH]c(/N=C/c2ccccc2)c(C#N)c1C#N,3,38*,-4,4
CCOC(=O)/C(C#N)=C\c1ccc(N2CCN(C)CC2)cc1,1,16,-3,7
Cc1cc(C2C(C#N)=C(N)SC(N)=C2C#N)c(C)s1,5,83*[fluorescence artefact?],-5,-5
CCCc1ccc(Oc2cc(N3CCOCC3)nc(-c3ccccc3)n2)cc1,5,9,-3,2
C=CCn1c(SCC(=O)c2ccc(OC)cc2)nnc1C(C)NC(=O)c1cccs1 (configuration not stated),-9,5,7,2
COc1ccc2c(c1OC)C(=O)N1N=C(c3ccc(O)cc3)CC21 (configuration not stated),5,0,0,-16
COc1cc(N2CCCC2)c(OC)cc1/C=c1/sc2nc3ccccc3n2c1=O,3,133*[fluorescence artefact?],-5,-16
Cc1cc(C)n2c(SCC(=O)N3CCN(S(=O)(=O)c4ccc(Cl)cc4)CC3)nnc2n1,24*,8,-26,3
Cc1ccc(/C=c2/sc3nnc(-c4ccccc4Cl)n3c2=O)o1,-4,4,2,2
O=c1[nH]c2cc3c(cc2cc1CN(Cc1nnnn1CC1CCCO1)C1CCCCC1)OCO3 (configuration not stated),0,39*,0,-9
Cc1c(C(=O)Nc2ccc3c(c2)OCO3)sc2ncn(CC(=O)N3CC(C)CC(C)C3)c(=O)c12 (configuration not stated),8,13,-10,0
CCOc1ccc(NC(=O)CN(C)c2ccc(S(=O)(=O)N(C(C)C)C(C)C)cn2)cc1OCC,-6,6,5,2
O=C(c1cccc(F)c1)N1CCN(c2cccc(Cl)c2)CC1,-1,141*[fluorescence artefact?],-2,1
CCc1ccccc1NC(=O)CSc1nnc(Cn2cnc3ccccc32)o1,2,2,-3,1
CCOC(=O)c1sc2nc(CC(=O)OC)nc(NCc3ccco3)c2c1C,0,39*,3,-2
O=[n+]1c2c(n([O-])c3cc(F)c(N4CCCC4)cc31)CCCC2,-7,79*[fluorescence artefact?],3,-2
O=Nc1c(O)n(Cc2ccc(Cl)c(Cl)c2)c2ccccc12,-2,21,6,-6
Fc1ccc(Sc2cc(Cl)c(-c3ccccc3)nn2)cc1,0,10,3,20*
COc1ccc2c(C)cc(=O)oc2c1C,1,4,-2,2
SMILES,LYP inh 2,HIV Rev-RRE inh,PTPN22 act,EphB4 antag
CCOc1ccc(C2C=C(c3ccccc3)Nc3nnnn32)cc1 (configuration not stated),-3,21,1,-7
COC(=O)C(NC(=O)c1ccccc1)(Nc1cc(C)cc(C)n1)C(F)(F)F (configuration not stated),-8,1,4,-7
CC(C)C(OC(=O)c1ccco1)C(=O)NC1CCCCC1 (configuration not stated),-11,-1,7,-1
CCC1C2CN(C(C)=O)CC=C2C(C#N)=C(N)C1(C#N)C#N (configuration not stated),1,9,-3,-1
O=C(OCC1OC(n2cnc3c(N(C(=O)c4ccccc4)C(=O)c4ccccc4)ncnc32)C(O)C1F)c1ccccc1 (configuration not stated),60*,5,-59,3
CCN(CC)c1ccc(/C=c2/sc3nnc(-c4ccccc4C)n3c2=O)cc1,10,118*[fluorescence artefact?],-7,-2
